Among the data in PubChem BioAssay AID624084 (The Scripps Research Institute Molecular Screening Center, 2012) are Ki values, retold here.

The test deals with metallo-beta-lactamase IMP-1 (Pseudomonas aeruginosa). Description: IMP-1 metallo-beta-lactamase inhibitors, Ki determination, late-stage follow-up, nonselective VIM-2 MBL inhibitor project, biochemical, absorbance, Ki and Km (AID 624084). The conditions noted are these: recombinant IMP-1, nitrocefin hydrolysis absorbance 495 nm, kinetic. In outline: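 Assay system: IMP-1 enzyme | Amount: IMP-1 enzyme at 0.1 nM final | Incubation: 6 min continuous absorbance reading at room temperature | Technique: Kinetic absorbance, 495 nm | Read-out: Ki from mixed-inhibition model fit | Repeats: Two replicate measurements | Doses: Multiple inhibitor concentrations crossed with varied substrate levels | Medium: pH 7.1 HEPES, ZnSO4, Brij 35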

Usually Ki stands for the dissociation constant of the complex between target and ligand, obtained from inhibition or displacement. With `CN1CCN(NC(=O)CN2C(=O)/C(=C/c3c(Cl)ccc(Cl)c3Cl)SC2=S)CC1`, the inhibitory constant (Ki) was 930 nM.
